# Data from ChEMBL document CHEMBL3769316, “Discovery of novel heteroarylmethylcarbamodithioates as potent anticancer agents: Synthesis, structure-activity relationship analysis and biological evaluation” (Eur J Med Chem, 2016).
# Activity calls are given as the source filed them. The calls are words filed in the database; no cut-off is given here.
# Experiments:
# [1] = Cytotoxicity against human Bel7402 cells after 72 hrs by alamar blue assay; type: functional, cell-based; conditions: Bel-7402, 72 h
# Outline: (§1)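 Cells seeded and cultured overnight, then exposed to compound at varying concentrations for 72 h. Cells were then incubated 2-4 h in medium containing 10% Alamar blue, and fluorescence was read at ex 530/em 590 nm. Dose-response curves used at least five concentrations, and IC50 (50% growth inhibition) was taken from these curves. Culture was at 37 °C.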
# SK-BR-3 = assay: Cytotoxicity against human SK-BR-3 cells after 72 hrs by alamar blue assay; type: functional, cell-based; conditions: SK-BR-3, 72 h; outline: as §1
# MDA-MB-468 = assay: Cytotoxicity against human MDA-MB-468 cells after 72 hrs by alamar blue assay; type: functional, cell-based; conditions: MDA-MB-468, 72 h; outline: as §1
# NCI-H1299 = assay: Cytotoxicity against human NCI-H1299 cells after 72 hrs by alamar blue assay; type: functional, cell-based; conditions: NCI-H1299, 72 h; outline: as §1
# NCI-H460 = assay: Cytotoxicity against human NCI-H460 cells after 72 hrs by alamar blue assay; type: functional, cell-based; conditions: NCI-H460, 72 h; outline: as §1
# NCI-H522 = assay: Cytotoxicity against human NCI-H522 cells after 72 hrs by alamar blue assay; type: functional, cell-based; conditions: NCI-H522, 72 h; outline: as §1
# [2] = Cytotoxicity against human DU145 cells after 72 hrs by alamar blue assay; type: functional, cell-based; conditions: DU-145, 72 h; outline: as §1
# [3] = Cytotoxicity against human COLO205 cells after 72 hrs by alamar blue assay; type: functional, cell-based; conditions: COLO 205, 72 h; outline: as §1
# [4] = Cytotoxicity against human HCT8 cells after 72 hrs by alamar blue assay; type: functional, cell-based; conditions: HCT-8, 72 h; outline: as §1
# [5] = Cytotoxicity against human PC3 cells after 72 hrs by alamar blue assay; type: functional, cell-based; conditions: PC-3, 72 h
# Outline: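 PC-3 cells were grown at 37 °C, 5% CO₂ in F-12K with 10% FBS, penicillin and streptomycin. They were seeded overnight and treated with at least five concentrations for 72 h. Alamar blue (10% in medium) was added for 2-4 h, and fluorescence was read at 530/590 nm. IC50 was taken from the dose-response curves.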
# [6] = Cytotoxicity against human HCT116 cells after 72 hrs by alamar blue assay; type: functional, cell-based; conditions: HCT-116, 72 h; outline: as §1
# [7] = Cytotoxicity against human LO2 cells after 72 hrs by alamar blue assay; type: cell-based; conditions: L02, 72 h; outline: as §1
# [8] = Cytotoxicity against HEK293T cells after 72 hrs by alamar blue assay; type: cell-based; conditions: Homo sapiens, HEK-293T
# PC-3 [9] = assay: Induction of apoptosis in human PC3 cells assessed as chromatin condensation at 0.5 to 2 uM after 48 hrs by Hoechst 33342 staining-based fluorescence microscopy; type: functional, cell-based
# Outline: (§2)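 Cells were treated with graded concentrations for 48 h, washed with PBS and fixed in 4% paraformaldehyde for 15 min. They were then stained with Hoechst 33342 (10 µg/ml in PBS) for 10 min at room temperature. Nuclear morphology and chromatin condensation were imaged by fluorescence microscopy under UV illumination.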
# Bel-7402 [10] = assay: Induction of apoptosis in human Bel7402 cells assessed as chromatin condensation at 1 to 4 uM after 48 hrs by Hoechst 33342 staining-based fluorescence microscopy; type: functional, cell-based; outline: as §2
# PC-3 [11] = assay: Induction of apoptosis in human PC3 cells assessed as increase in early apoptotic cells after 48 hrs by annexin V-FITC/propidium iodide staining-based flow cytometry; type: functional, cell-based
# Outline: (§3)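 After 48 h exposure to graded concentrations, both floating and adherent cells were collected into binding buffer. They were stained with Annexin V-FITC plus PI for 15 min in the dark and analysed immediately by flow cytometry. Annexin V+/PI− cells were counted as early apoptotic and Annexin V+/PI+ cells as late apoptotic.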
# Bel-7402 [12] = assay: Induction of apoptosis in human Bel7402 cells assessed as increase in early apoptotic cells after 48 hrs by annexin V-FITC/propidium iodide staining-based flow cytometry; type: functional, cell-based; outline: as §3
# PC-3 [13] = assay: Induction of apoptosis in human PC3 cells assessed as increase in late apoptotic cells after 48 hrs by annexin V-FITC/propidium iodide staining-based flow cytometry; type: functional, cell-based; outline: as §3
# Bel-7402 [14] = assay: Induction of apoptosis in human Bel7402 cells assessed as increase in late apoptotic cells after 48 hrs by annexin V-FITC/propidium iodide staining-based flow cytometry; type: functional, cell-based; outline: as §3
# PC-3 [15] = assay: Induction of cell cycle arrest in human PC3 cells assessed as accumulation at G0/G1 phase at 2 uM after 24 hrs by propidium iodide staining-based flow cytometry (reference value: 42.23%); type: functional
# PC-3 [16] = assay: Induction of cell cycle arrest in human PC3 cells assessed as accumulation at S phase at 2 uM after 24 hrs by propidium iodide staining-based flow cytometry (reference value: 37.86%); type: functional
# PC-3 [17] = assay: Induction of cell cycle arrest in human PC3 cells assessed as accumulation at G2/M phase at 2 uM after 24 hrs by propidium iodide staining-based flow cytometry (reference value: 19.9%); type: functional
# Bel-7402 [18] = assay: Induction of cell cycle arrest in human Bel7402 cells assessed as accumulation at G0/G1 phase at 2 uM after 24 hrs by propidium iodide staining-based flow cytometry (reference value: 36.76%); type: functional
# Bel-7402 [19] = assay: Induction of cell cycle arrest in human Bel7402 cells assessed as accumulation at S phase at 2 uM after 24 hrs by propidium iodide staining-based flow cytometry (reference value: 47.24%); type: functional
# Bel-7402 [20] = assay: Induction of cell cycle arrest in human Bel7402 cells assessed as accumulation at G2/M phase at 2 uM after 24 hrs by propidium iodide staining-based flow cytometry (reference value: 16%); type: functional
# PC-3 [21] = assay: Induction of mitotic arrest in human PC3 cells assessed as increase in MPM-2 level at 0.5 to 4 uM after 24 hrs by Western blot method; type: functional, cell-based
# Outline: (§4)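 PC-3 cells were treated 24 h with compound (0.5-4 µM) or taxol (40 nM) as positive control, then lysed in RIPA with PMSF and protease inhibitors. Lysates were run on SDS-PAGE and transferred to PVDF, which was blocked with 5% milk for 1 h. Membranes were probed overnight at 4 °C for MPM-2 (1:1000), phospho-H3 (1:600) or β-actin (1:1000), followed by HRP secondary and chemiluminescence.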
# PC-3 [22] = assay: Induction of mitotic arrest in human PC3 cells assessed as increase in histone H3 phosphorylation at Ser10 at 0.5 to 4 uM after 24 hrs by Western blot method; type: functional, cell-based; outline: as §4
# PC-3 [23] = assay: Induction of mitotic arrest in human PC3 cells assessed as increase in supernumerary centrosome formation at 2 uM after 6 hrs using DAPI staining by immunofluorescence-based laser scanning confocal microscopy; type: functional, cell-based
# Outline: (§5)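 PC-3 cells on confocal dishes were exposed 6 h to compound (2 µM) or taxol (40 nM), then fixed in 4% paraformaldehyde overnight at 4 °C and blocked. They were stained overnight at 4 °C with anti-β-tubulin and anti-γ-tubulin (1:100 each), then 1 h with Alexa Fluor 488/647 secondaries, and co-stained for DNA. Spindles and centrosomes were imaged by confocal microscopy.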
# PC-3 [24] = assay: Induction of mitotic arrest in human PC3 cells assessed as increase in multipolar spindle formation at 2 uM after 6 hrs using DAPI staining by immunofluorescence-based laser scanning confocal microscopy; type: functional, cell-based; outline: as §5
# [25] = Cytotoxicity against human SW620 cells after 72 hrs by alamar blue assay; type: functional, cell-based; conditions: SW-620, 72 h
# Outline: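 SW620 cells were kept at 37 °C in 100% air in Leibovitz's L-15 with 10% FBS, penicillin and streptomycin. After overnight seeding, cells were given at least five concentrations for 72 h. Cells were then incubated 2-4 h with 10% Alamar blue, and fluorescence was read at ex 530/em 590 nm. IC50 was interpolated from the dose-response curves.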
compound,measurement,setting,value
S=C(NCc1cccnc1)SCCc1nnc(-c2ccccc2)o1,IC50,[1],1.23 µM
same,IC50,SK-BR-3,0.58 µM
same,IC50,MDA-MB-468,2.77 µM
same,IC50,NCI-H1299,1.89 µM
same,IC50,NCI-H460,6.07 µM
same,IC50,NCI-H522,2.16 µM
same,IC50,[2],3.34 µM
same,IC50,[3],7.92 µM
same,IC50,[4],5.98 µM
same,IC50,[5],0.39 µM
same,IC50,[6],8.21 µM
same,IC50,[7],9.67 µM
same,IC50,[8],14.6 µM
same,Activity,PC-3 [9],Active
same,Activity,Bel-7402 [10],Active
same,Activity,PC-3 [11],Dose-dependent effect
same,Activity,Bel-7402 [12],Dose-dependent effect
same,Activity,PC-3 [13],Dose-dependent effect
same,Activity,Bel-7402 [14],Dose-dependent effect
same,Activity,PC-3 [15],22.41%
same,Activity,PC-3 [16],26.46%
same,Activity,PC-3 [17],51.1%
same,Activity,Bel-7402 [18],21.42%
same,Activity,Bel-7402 [19],29.9%
same,Activity,Bel-7402 [20],46.27%
same,Activity,PC-3 [21],Active
same,Activity,PC-3 [22],Active
same,Activity,PC-3 [23],Active
same,Activity,PC-3 [24],Active
same,IC50,[25],3.8 µM
